This note sets out measurements from ChEMBL document CHEMBL1138117, “Hybrid antibacterials. DNA polymerase-topoisomerase inhibitors” (J Med Chem, 2006).

In brackets after ≈: the same amount, converted by molar mass.

For orientation: MIC means the least concentration at which growth counts as inhibited. As usually defined, the Ki is the equilibrium dissociation constant of an inhibitor or competing ligand from its target. The ED50 is the dose that gives a 50% effect, or the effect in half of the subjects. As a reminder, the IC50 is the concentration that inhibits the measured activity by half. High values mean a need for much substance, low ones inhibition by little substance.

Assay [1] deals with Escherichia coli. Briefly: Antibacterial activity against Escherichia coli J53. The format is functional.
For assay [2], the system named is Staphylococcus aureus. Briefly: Antibacterial activity against methicillin resistant Staphylococcus aureus MRSA 1094. The format is functional.
Assay [3] has as its target DNA polymerase III PolC-type (Bacillus subtilis (strain 168), UniProt P13267). The assay is described as follows: Binding affinity to Bacillus subtilis DNA polymerase3C. The gist of the method:
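Homogeneous recombinant B. subtilis pol IIIC was assayed in 96-well format on activated calf thymus DNA. Apparent Ki values were determined in a truncated assay lacking the competitor dGTP.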

Assay [4] relates to Bacillus subtilis. Briefly: Antibacterial activity against Bacillus subtilis BD54. In kind it is functional.
In assay [5] the test system is Enterococcus faecalis. The assay is described as follows: Antibacterial activity against Enterococcus faecalis 29212. The format is functional.
Assay [6] relates to Enterococcus faecium. Briefly: Antibacterial activity against Enterococcus faecium 19434. The format is functional.
Assay [7] has as its system Mus musculus. The assay is described as follows: Effect on survival of mice after ip infection with Staphylococcus aureus Smith. In kind it is functional. In a few lines:
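Male Swiss-Webster mice (20–24 g) were given 10⁸ CFU of log-phase S. aureus Smith ip, grown in LB at 37 °C and washed in cold broth. A single iv tail-vein dose was given in DCP vehicle (10% DMA, 10% Cremophor EL in PBS, pH 9.5; 5 mL/kg) 15 min post-infection. Survival was scored at 72 h and ED50 derived.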

For assay [8], the system named is Enterococcus faecium. The assay is described as follows: Antibacterial activity against Vancomycin resistant Enterococcus faecium VRE 700802. In kind it is functional.
Assay [9] deals with DNA gyrase (Bacillus subtilis). The assay is described as follows: Inhibition of Bacillus subtilis gyrase activity.
Assay [10] relates to Staphylococcus aureus. Briefly: Antibacterial activity against Staphylococcus aureus smith. In kind it is functional.
For assay [11], the system named is Staphylococcus aureus. Briefly: Antibacterial activity against Staphylococcus aureus 25293. The format is functional.

DNA polymerase III PolC-type, sequence (P13267 whole entry, the tested form may be a part): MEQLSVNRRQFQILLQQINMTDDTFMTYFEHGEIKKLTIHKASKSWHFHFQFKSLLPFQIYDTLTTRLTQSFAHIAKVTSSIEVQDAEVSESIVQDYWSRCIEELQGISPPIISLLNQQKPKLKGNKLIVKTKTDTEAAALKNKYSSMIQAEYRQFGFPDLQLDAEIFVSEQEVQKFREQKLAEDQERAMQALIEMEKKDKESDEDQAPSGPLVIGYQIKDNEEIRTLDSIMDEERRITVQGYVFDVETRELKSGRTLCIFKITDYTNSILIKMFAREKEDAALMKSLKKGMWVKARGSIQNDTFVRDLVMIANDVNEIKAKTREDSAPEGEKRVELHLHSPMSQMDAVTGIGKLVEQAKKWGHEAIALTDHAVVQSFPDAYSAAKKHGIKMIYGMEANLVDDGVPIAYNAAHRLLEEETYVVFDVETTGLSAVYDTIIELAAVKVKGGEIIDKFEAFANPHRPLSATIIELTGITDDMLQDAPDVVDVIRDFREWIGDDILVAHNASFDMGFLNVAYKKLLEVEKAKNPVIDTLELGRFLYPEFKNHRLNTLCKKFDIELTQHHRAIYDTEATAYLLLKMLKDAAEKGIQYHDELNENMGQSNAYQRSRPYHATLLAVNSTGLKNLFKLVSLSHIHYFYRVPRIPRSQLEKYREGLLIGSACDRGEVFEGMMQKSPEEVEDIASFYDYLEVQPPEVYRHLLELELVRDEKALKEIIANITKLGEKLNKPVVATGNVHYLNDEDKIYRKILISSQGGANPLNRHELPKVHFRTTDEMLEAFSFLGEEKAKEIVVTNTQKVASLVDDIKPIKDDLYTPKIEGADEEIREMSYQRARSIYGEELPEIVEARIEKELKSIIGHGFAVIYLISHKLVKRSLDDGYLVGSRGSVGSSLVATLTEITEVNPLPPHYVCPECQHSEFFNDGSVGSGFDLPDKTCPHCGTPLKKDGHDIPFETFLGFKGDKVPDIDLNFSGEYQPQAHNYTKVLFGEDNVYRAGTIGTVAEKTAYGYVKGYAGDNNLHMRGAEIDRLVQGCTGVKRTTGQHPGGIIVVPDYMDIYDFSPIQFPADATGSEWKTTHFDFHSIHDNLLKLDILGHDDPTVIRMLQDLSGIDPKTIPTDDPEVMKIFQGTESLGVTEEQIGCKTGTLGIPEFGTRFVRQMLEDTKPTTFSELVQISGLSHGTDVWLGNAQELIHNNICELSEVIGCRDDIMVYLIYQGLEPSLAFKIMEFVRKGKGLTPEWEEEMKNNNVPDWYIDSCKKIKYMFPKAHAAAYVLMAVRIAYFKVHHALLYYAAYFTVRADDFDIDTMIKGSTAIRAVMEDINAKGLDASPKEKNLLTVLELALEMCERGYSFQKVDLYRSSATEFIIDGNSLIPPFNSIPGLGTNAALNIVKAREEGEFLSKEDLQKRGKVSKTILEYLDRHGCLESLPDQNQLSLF

Turning to `CCc1cc(Nc2cc(=O)n(CCCCN3CCN(c4cc5c(cc4F)c(=O)c(C(=O)O)cn5C4CC4)CC3C)c(=O)[nH]2)ccc1C` (stereo unspecified), the MIC in [1] stood at 40 µg/mL (≈ 62 µM); in [2], 1.25 µg/mL (≈ 1.94 µM); in assay [4] it was 0.313 µg/mL (≈ 0.485 µM); in [5], 1.25 µg/mL (≈ 1.94 µM); in assay [6] it was 1.25 µg/mL (≈ 1.94 µM); in assay [8], 0.626 µg/mL (≈ 0.971 µM). The inhibitory constant (Ki) in [3] (read-out: Ki) is 26 nM. The median effective dose (ED50) in assay [7] came to 20 mg/kg.
Take `CCc1cc(Nc2cc(=O)n(CCCCN3CCN(c4c(F)cc5c(=O)c(C(=O)O)cn(C6CC6)c5c4F)CC3CO)c(=O)[nH]2)ccc1C` (stereo unspecified): the MIC in assay [1] was more than 40 µg/mL; in assay [2], 5 µg/mL (≈ 7.37 µM); in assay [4], 0.625 µg/mL (≈ 0.921 µM); in [5], 2.5 µg/mL (≈ 3.68 µM); in assay [6], 2.5 µg/mL (≈ 3.68 µM); in assay [8], 2.5 µg/mL (≈ 3.68 µM). Also, in [7], the 50% effective dose (ED50) stood at 35 mg/kg.
`CCc1cc(Nc2cc(=O)n(CCCCN3CCN(c4c(F)cc5c(=O)c(C(=O)O)cn(C6CC6)c5c4F)C[C@H]3C)c(=O)[nH]2)ccc1C`: the minimal inhibitory concentration (MIC) amounted to 5 µg/mL (≈ 7.54 µM) in [1]; 1.25 µg/mL (≈ 1.89 µM) in assay [2]; 1.25 µg/mL (≈ 1.89 µM) in [5]; 2.5 µg/mL (≈ 3.77 µM) in assay [6]; 1.25 µg/mL (≈ 1.89 µM) in assay [8]. The inhibition constant (Ki) in [3] (read-out: Ki) was found to be 7 nM. The 50% effect level in [7] (ED50) was put at a dose of 20 mg/kg. The concentration for half-maximal inhibition (IC50) in assay [9] is 11.7 µg/mL (≈ 17.7 µM).
Turning to `C[C@@H]1CN(c2c(F)c(N)c3c(=O)c(C(=O)O)cn(C4CC4)c3c2F)C[C@H](C)N1` [SPARFLOXACIN], the minimum inhibitory concentration (MIC) in assay [1] is less than 0.078 µg/mL; in [2], 10 µg/mL (≈ 25.5 µM); in [4], less than 0.078 µg/mL; in [5] it was 5 µg/mL (≈ 12.7 µM); in assay [6] it was 1.25 µg/mL (≈ 3.19 µM); in [10], less than 0.078 µg/mL. Further, the minimum inhibitory concentration (MIC) in [8] is 80 µg/mL (≈ 204 µM); in assay [11] it was less than 0.078 µg/mL. For the same compound, the inhibitory constant (Ki) entry in [3] is “Not Active”. In addition, the IC50 in [9] amounted to 0.4 µg/mL (≈ 1.02 µM).
As for `CCc1cc(Nc2cc(=O)n(CCCCN3CCN(c4cc5c(cc4F)c(=O)c(C(=O)O)cn5-c4ccc(F)cc4F)CC3)c(=O)[nH]2)ccc1C`, the minimal inhibitory concentration (MIC) in assay [1] is more than 40 µg/mL; in [4], 0.313 µg/mL (≈ 0.445 µM); in [5], 1.25 µg/mL (≈ 1.78 µM); in assay [6], 1.25 µg/mL (≈ 1.78 µM); in [8] it was 1.25 µg/mL (≈ 1.78 µM). Further, the 50% effect level in assay [7] (ED50) was put at a dose of 27 mg/kg.
Turning to `CCc1cc(Nc2cc(=O)n(CCCCCN3CC4CCCN(c5cc6c(cc5F)c(=O)c(C(=O)O)cn6CC)C4C3)c(=O)[nH]2)ccc1C` (stereo unspecified), the minimum inhibitory concentration (MIC) is more than 80 µg/mL in assay [1]; more than 80 µg/mL in assay [2]; 2.5 µg/mL (≈ 3.72 µM) in assay [4]; 10 µg/mL (≈ 14.9 µM) in assay [5]; 20 µg/mL (≈ 29.7 µM) in assay [6]; 5 µg/mL (≈ 7.43 µM) in [10]. For the same compound, the MIC in assay [8] was 5 µg/mL (≈ 7.43 µM); in assay [11], 10 µg/mL (≈ 14.9 µM). Also, in assay [3] (read-out: Ki), the inhibition constant Ki turned out to be 37 nM.
For `CCc1cc(Nc2cc(=O)n(CCCCCN3CCN(c4cc5c(cc4F)c(=O)c(C(=O)O)cn5C4CC4)CC3)c(=O)[nH]2)ccc1C`, the MIC in assay [1] was more than 40 µg/mL; in assay [2], 2.5 µg/mL (≈ 3.88 µM); in assay [4] it was 0.313 µg/mL (≈ 0.485 µM); in [5] it was 0.625 µg/mL (≈ 0.969 µM); in assay [6], 1.25 µg/mL (≈ 1.94 µM); in [10] it was 1.25 µg/mL (≈ 1.94 µM). In addition, the minimal inhibitory concentration (MIC) in [8] and in assay [11] was 1.25 µg/mL (≈ 1.94 µM) throughout. For the same compound, the inhibition constant Ki in assay [3] (read-out: Ki) was 19 nM.
Regarding `CCc1cc(Nc2cc(=O)n(CCCCN3CCN(c4cc5c(cc4F)c(=O)c(C(=O)O)cn5C(C)(C)C)CC3)c(=O)[nH]2)ccc1C.Cl`, the MIC is more than 40 µg/mL in assay [1]; 1.25 µg/mL in assay [2]; 0.313 µg/mL in assay [4]; 0.625 µg/mL in [5]; 1.25 µg/mL in [6]; 0.625 µg/mL in assay [10]. Also, the MIC was found to be 1.25 µg/mL in assay [8] and 0.625 µg/mL in assay [11]. In addition, in assay [3] (read-out: Ki), the inhibition constant Ki came out at 13 nM.
